According to ChEMBL document CHEMBL1124382, “Synthesis and radioprotective activity of dipeptide cysteamine and cystamine derivatives” (J Med Chem, 1989):
“And” between values parts separate entries of the source, which are not always exact repeats. Equal values may be shown once.

Tests used:
[1] = The compound was tested for toxicity in mice, expressed as LD50; format: organism-based; conditions: in vivo
How it was run: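 Three-month-old inbred albino CXVII mice (about 25 g) received compounds dissolved in distilled water by intraperitoneal injection. A preliminary study set the dose range. Five groups of 10 mice then each received a different dose within that range. LD50 was derived by probit analysis.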

[2] = tested on: Mus musculus; assay: The compound was tested for radioprotective activity (DRF) in mice 15 min before whole body irradiation with value in braces indicating the administered dose in mg/Kg
[3] = tested on: Mus musculus; assay: The compound was tested for radioprotective activity (DRF) in mice 2 hours before whole body irradiation with value in braces indicating the administered dose in mg/Kg

| SMILES | LD50 [1] [mg/kg] | DRF [2] | DRF [3] |
| --- | --- | --- | --- |
| CC(=O)SCCNC(=O)CNC(=O)[C@@H](C)N | 1500 | 1.55 and 1 | 1 |
| C[C@H](N)C(=O)NCC(=O)NCCSSCCNC(=O)CNC(=O)[C@@H](C)N | 1500 | 1.35 and 1 |  |
| NCC(=O)NCC(=O)NCCSSCCNC(=O)CNC(=O)CN | 2000 | 1.1 and 1 | 1 |
| CC(=O)SCCNC(=O)CNC(=O)CN | 2400 | 1.55 |  |
| CC(=O)SCCNC(=O)CN | 1500 | 1.4 and 1 | 1 |
| C[C@H](NC(=O)CN)C(=O)NCCSSCCNC(=O)[C@@H](C)NC(=O)CN | 800 | 1.1 |  |
| CC(=O)SCCNC(=O)[C@H](C)NC(=O)CN | 1500 | 1.25 | 1 |
